# ChEMBL document CHEMBL3751702, “Comprehensive Analysis of Structure-Activity Relationships of α-Ketoheterocycles as sn-1-Diacylglycerol Lipase α Inhibitors” (J Med Chem, 2015)
# Target: T1, Diacylglycerol lipase-alpha (Homo sapiens, UniProt Q9Y4D2)
# T1 sequence (Q9Y4D2 whole entry): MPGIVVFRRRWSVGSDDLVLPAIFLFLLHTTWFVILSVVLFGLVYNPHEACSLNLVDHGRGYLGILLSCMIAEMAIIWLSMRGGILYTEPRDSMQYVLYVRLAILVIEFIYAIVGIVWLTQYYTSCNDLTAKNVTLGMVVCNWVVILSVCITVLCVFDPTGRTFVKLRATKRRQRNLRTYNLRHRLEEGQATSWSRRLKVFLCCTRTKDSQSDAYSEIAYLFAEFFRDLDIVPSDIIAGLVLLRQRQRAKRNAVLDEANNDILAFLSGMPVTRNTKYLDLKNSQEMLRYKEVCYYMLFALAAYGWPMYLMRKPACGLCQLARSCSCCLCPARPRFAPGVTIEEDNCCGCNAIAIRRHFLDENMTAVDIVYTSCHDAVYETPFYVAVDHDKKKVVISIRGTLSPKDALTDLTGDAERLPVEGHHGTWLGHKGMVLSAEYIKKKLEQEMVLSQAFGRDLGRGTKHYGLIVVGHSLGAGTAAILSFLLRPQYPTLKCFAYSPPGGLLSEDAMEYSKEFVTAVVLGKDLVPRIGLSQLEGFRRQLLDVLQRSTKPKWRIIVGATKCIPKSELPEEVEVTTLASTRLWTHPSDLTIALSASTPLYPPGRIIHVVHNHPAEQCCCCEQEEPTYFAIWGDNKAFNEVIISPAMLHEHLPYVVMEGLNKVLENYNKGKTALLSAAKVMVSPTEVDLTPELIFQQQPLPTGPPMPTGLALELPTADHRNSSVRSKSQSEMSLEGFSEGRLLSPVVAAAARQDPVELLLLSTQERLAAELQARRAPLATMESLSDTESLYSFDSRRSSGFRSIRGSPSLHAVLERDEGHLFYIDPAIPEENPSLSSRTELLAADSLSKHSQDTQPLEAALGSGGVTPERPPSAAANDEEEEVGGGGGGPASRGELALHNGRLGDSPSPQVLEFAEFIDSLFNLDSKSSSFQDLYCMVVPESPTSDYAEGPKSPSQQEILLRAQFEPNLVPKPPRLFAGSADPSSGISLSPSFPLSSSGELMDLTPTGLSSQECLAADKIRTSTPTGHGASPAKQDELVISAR
# Assay: Inhibition of full-length human DAGLalpha expressed in HEK293T cell membranes using para-nitrophenylbutyrate by colorimetric assay
# Format: cell-based, HEK-293T
# Conditions: not given
# Outline: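 Membranes from HEK293T cells transiently transfected with full-length human DAGL-α (pcDNA3.1; PEI transfection, harvested at 72 h), diluted to 0.05 μg/μL final protein in 50 mM HEPES pH 7.2. Screen at 10 μM in duplicate; dose response by 10-fold serial dilution.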
row,SMILES,IC50 [µM]
1,O=C(CCCCCCc1ccccc1)c1nc(Cl)co1,2.4
2,CS(=O)(=O)c1coc(C(=O)CCCCCCc2ccccc2)n1,0.389
3,C=CCCCCCCCC(=O)c1nc2ncccc2o1,0.55
4,O=C(CCCCCCc1ccccc1)c1nc(-c2cccs2)no1,1.95
5,O=C(CCCCCCc1ccccc1)c1nc2ncccc2o1,0.525
6,O=C(CCCCCCc1ccccc1)c1nnc(-c2ccccc2)o1,> 10
7,O=C(CCCCCc1ccccc1)c1nc2ccccc2o1,3.63
8,O=C(CCCCCCc1ccccc1)c1nncs1,> 10
9,O=C(CCCCCCc1ccccc1)c1ccc(-c2ccco2)nn1,> 10
10,O=C(CCCCCCc1ccccc1)c1ncc(-c2ccc(F)cc2)o1,> 10
11,O=C(CCCCCCc1ccccc1)c1nc(Br)co1,> 10
12,O=C(CCCCCc1ccccc1)c1nc2cccnc2o1,1.7
13,O=C(CCCCCc1ccccc1)c1nc2c(F)cccc2o1,0.117
14,O=C(CCCCCCc1ccccc1)c1noc(-c2ccccn2)n1,> 10
15,CC(=O)c1cnc(C(=O)CCCCCCc2ccccc2)o1,> 10
16,CSc1coc(C(=O)CCCCCCc2ccccc2)n1,> 10
17,O=C(O)c1cccc(-c2noc(C(=O)CCCCCCc3ccccc3)n2)n1,> 10
18,O=C(CCCCCCc1ccccc1)c1ncc(-c2cccc(F)c2)o1,> 10
19,O=C(CCCc1ccccc1)c1nc2ncccc2o1,2.24
20,CCCCCCCCCC(=O)c1nc2ncccc2o1,0.0741
21,O=C(CCCCCCc1ccccc1)c1ncc(-c2ccccn2)s1,> 10
22,O=Cc1cnc(C(=O)CCCCCCc2ccccc2)o1,> 10

row,SMILES,IC50 [µM]
1,O=C(CCCCCCc1ccccc1)c1ncco1,> 10
2,O=C(CCCCCCc1ccccc1)c1nc(-c2ccccc2)co1,8.71
3,O=C(CCCCCCc1ccccc1)c1nnc(-c2cccnc2)o1,> 10
4,O=C(CCCCCCc1ccccc1)c1nc(-c2ccccn2)no1,2.75
5,O=C(CCCCCc1ccccc1)c1nc2ccccc2[nH]1,12
6,CCCCCCCC(=O)c1nc2ncccc2o1,0.631
7,O=C(CCCCCc1ccccc1)c1nc2cnccc2o1,0.204
8,O=C(CCCCCCc1ccccc1)c1ncc(-c2ccccc2F)o1,> 10
9,CN(C)C(=O)c1coc(C(=O)CCCCCCc2ccccc2)n1,3.39
10,O=C(CCCCCc1ccccc1)c1nc2cccc(F)c2o1,> 10
11,O=C(CCCCCCc1ccccc1)c1nnc(-c2ccco2)s1,> 10
12,CNC(=O)c1cnc(C(=O)CCCCCCc2ccccc2)o1,> 10
13,O=C(CCCCCCc1ccccc1)c1nc(-c2ccccn2)co1,> 10
14,O=C(CCCCCCc1ccccc1)c1noc(-c2ccco2)n1,> 10
15,O=C(CCCCCc1ccccc1)c1nc2cc([N+](=O)[O-])ccc2o1,0.891
16,CCCCCCCC/C=C\CCCCCCCC(=O)c1nc2ncccc2o1,0.0263
17,COC(=O)c1nc(C(=O)CCCCCCc2ccccc2)no1,> 10
18,COc1cnc(C(=O)CCCCCCc2ccccc2)o1,> 10
19,COC(=O)c1cnc(C(=O)CCCCCCc2ccccc2)o1,> 10
20,O=C(CCCCCCc1ccccc1)c1nnc(-c2ccco2)o1,> 10
21,O=C(CCCCCCc1ccccc1)c1nnn(-c2cccs2)n1,> 10
22,N#Cc1cccc(-c2noc(C(=O)CCCCCCc3ccccc3)n2)n1,1.05

row,SMILES,IC50 [µM]
1,O=C(CCCCCCc1ccccc1)c1ncc(-c2ccc(C(=O)C(F)(F)F)cc2)o1,> 10
2,O=C(CCCCCc1ccccc1)c1nc2ncccc2[nH]1,1.23
3,CCCCCCCCCCCCCCCC(=O)c1nc2ncccc2o1,0.0646
4,O=C(CCCCCCc1ccccc1)c1nc(-c2ccco2)no1,0.933
5,O=C(CCCCCCc1ccccc1)c1nnn(-c2ccco2)n1,> 10
6,CCCCCC(=O)c1nc2ncccc2o1,> 10
7,O=C(CCCCCc1ccccc1)c1nc2ccc(F)cc2o1,0.708
8,O=C(CCCCCCc1ccccc1)c1nnc(-c2ccccn2)s1,> 10
9,O=C(CCCCCCc1ccccc1)c1nnc(-c2cccs2)s1,> 10
10,CNC(=O)c1coc(C(=O)CCCCCCc2ccccc2)n1,> 10
11,Cc1cnc(C(=O)CCCCCCc2ccccc2)o1,> 10
12,O=C(CCCCCCc1ccccc1)c1ncno1,> 10
13,CN(C)C(=O)c1cnc(C(=O)CCCCCCc2ccccc2)o1,> 10
14,O=C(CCCCCCc1ccccc1)c1nc(-c2ccncc2)co1,> 10
15,O=C(CCCCCCc1ccccc1)c1nnc[nH]1,> 10
16,Cn1nnc(C(=O)CCCCCCc2ccccc2)n1,> 10
17,Cc1coc(C(=O)CCCCCCc2ccccc2)n1,> 10
18,CCCCC/C=C\C/C=C\C/C=C\C/C=C\CCCC(=O)c1nc2ncccc2o1,2.4
19,O=C(CCCCc1ccccc1)c1nc2ncccc2o1,0.204
20,O=C(CCCCCCc1ccccc1)c1ccc(-c2cccs2)nn1,> 10
21,O=C(CCCCCc1ccccc1)c1nc2ncccc2s1,> 10
22,O=C(CCCCCCc1ccccc1)c1ncc(C(F)(F)F)o1,> 10

row,SMILES,IC50 [µM]
1,O=C(CCCCCCc1ccccc1)c1nnc(-c2ccccc2)s1,> 10
2,O=C(CCCCCCc1ccccc1)c1nnc(-c2cccs2)[nH]1,> 10
3,O=C(CCCCCCc1ccccc1)c1nc(C(=O)C(F)(F)F)co1,0.123
4,O=C(CCCCCCc1ccccc1)c1ncc(Cl)o1,> 10
5,CCCCCCCCCCCC(=O)c1nc2ncccc2o1,0.0309
6,Cn1nnnc1C(=O)CCCCCCc1ccccc1,> 10
7,CSc1cnc(C(=O)CCCCCCc2ccccc2)o1,> 10
8,COC(=O)c1cccc(-c2noc(C(=O)CCCCCCc3ccccc3)n2)n1,> 10
9,O=C(CCCCCCc1ccccc1)c1nc(-c2cccc(Br)n2)no1,2.04
10,O=C(CCCCCCc1ccccc1)c1nnco1,2.69
11,O=C(CCCCCCCCc1ccccc1)c1nc2ncccc2o1,0.00363
12,O=C(CCCCCCc1ccccc1)c1nc(-c2cccc(Cl)n2)no1,> 10
13,COc1coc(C(=O)CCCCCCc2ccccc2)n1,> 10
14,O=Cc1coc(C(=O)CCCCCCc2ccccc2)n1,1.51
15,O=C(CCCCCCc1ccccc1)c1noc(-c2cccs2)n1,> 10
16,O=C(CCCCCCc1ccccc1)c1nnc(-c2ccncc2)o1,> 10
17,COC(=O)c1coc(C(=O)CCCCCCc2ccccc2)n1,0.631
18,COc1ccc(-c2cnc(C(=O)CCCCCCc3ccccc3)o2)cc1,> 10
19,COC(=O)c1nnc(C(=O)CCCCCCc2ccccc2)s1,> 10
20,CCCCC(=O)c1nc2ncccc2o1,> 10
21,O=C(CCCCCCc1ccccc1)c1cccnn1,> 10
22,O=C(CCCCCCc1ccccc1)c1nnc(-c2ccco2)[nH]1,> 10

row,SMILES,IC50 [µM]
1,Cc1ccc(-c2cnc(C(=O)CCCCCCc3ccccc3)o2)nc1,> 10
2,CC(=O)c1nc2ncccc2o1,> 10
3,O=C(CCCCCCc1ccccc1)c1ncc(C(=O)C(F)(F)F)o1,1.82
4,O=C(CCCCCCc1ccccc1)c1nnc(-c2ccccn2)[nH]1,> 10
5,O=C(CCCCCCc1ccccc1)c1nnc(-c2ccccn2)o1,> 10
6,O=C(CCCCCCCc1ccccc1)c1nc2ncccc2o1,0.0468
7,O=C(CCCCCCc1ccccc1)c1nnc(-c2ccccc2)[nH]1,> 10
8,O=C(CCCCCc1ccccc1)c1nc2cccc(Br)c2o1,> 10
9,O=C(CCc1ccccc1)c1nc2ncccc2o1,18.2
10,O=C(CCCCCCc1ccccc1)c1ccc(-c2ccccn2)nn1,> 10
11,N#Cc1coc(C(=O)CCCCCCc2ccccc2)n1,0.575
12,O=C(CCCCCCc1ccccc1)c1ncc(-c2ccco2)s1,> 10
13,CCCCCCCC/C=C\CCCCCCCC(=O)c1nc2ccccc2[nH]1,0.195
14,O=C(CCCCCCc1ccccc1)c1nc(-c2cccc(I)n2)no1,> 10
15,O=C(CCCCCCc1ccccc1)c1nnn[nH]1,> 10
16,CS(=O)(=O)c1cnc(C(=O)CCCCCCc2ccccc2)o1,> 10
17,N#Cc1cnc(C(=O)CCCCCCc2ccccc2)o1,> 10
18,O=C(CCCCCc1ccccc1)c1nc2ccc([N+](=O)[O-])cc2o1,0.0871
19,O=C(CCCCCCc1ccccc1)c1nnn(-c2ccccn2)n1,> 10
20,O=C(CCCCCCc1ccccc1)c1ncc(-c2ccccc2)o1,> 10
21,O=C(CCCCCc1ccccc1)c1nc2ccc(Br)cc2o1,5.89
22,O=C(CCCCCCc1ccccc1)c1ncc(Br)o1,> 10

# Same assay, conditions: hek-293t
row,SMILES,pIC50
1,O=C(CCCCCCc1ccccc1)c1nnn[nH]1,< 5
